# High-throughput results: PubChem BioAssay, Broad Institute
# Shown is part of a subset that was picked to be rich in hits.
# GASC1 inh = inhibitors of human demethylase GASC-1 KDM4C. GST-KDM4C 2-372, H3K9me3 peptide, LANCE TR-FRET. Q9H3R0. hit rate 0.15% among 96,000. inhibition, % at 12.5 µM. AID 720574;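 active = mean replicate inhibition above about 25%, with at least 55% of replicates also reaching it, limit read from the data, passing the limit was not always enough; inconclusive = only one of those two conditions met; inactive = neither condition met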
# Target sequence (Q9H3R0 2-372 limits assumed): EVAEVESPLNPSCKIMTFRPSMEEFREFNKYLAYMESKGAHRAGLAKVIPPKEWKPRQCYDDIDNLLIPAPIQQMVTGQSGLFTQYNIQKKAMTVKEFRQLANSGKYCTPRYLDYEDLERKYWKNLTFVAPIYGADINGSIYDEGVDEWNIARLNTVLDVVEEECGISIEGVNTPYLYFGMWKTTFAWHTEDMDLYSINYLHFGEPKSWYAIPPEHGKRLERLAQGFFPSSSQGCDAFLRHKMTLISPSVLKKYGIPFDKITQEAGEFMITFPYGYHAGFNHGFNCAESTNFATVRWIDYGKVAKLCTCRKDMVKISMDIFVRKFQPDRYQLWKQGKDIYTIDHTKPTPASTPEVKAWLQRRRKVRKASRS
#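 Assay system: GST-GASC-1 enzyme fragment 2-372 | Amount: 10 nM enzyme | Medium: HEPES buffer, pH 7.5, plus ascorbate | Reagent: H3K9me3 peptide substrate, Fe(II), 2-oxoglutarate | Doses: Single-point compound screen | Incubation: 30 min demethylation and 1 h detection at room temperature | Measured by: LANCE TR-FRET, excitation 340 nm, emissions 618 and 671 nm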
# IDH1 mut inh = inhibitors of human IDH1 R132H | IDH1 R132H reductase, diaphorase/resazurin fluorescence, 60 min | hit rate 0.18% among 70,000 | AID 624101 | inhibition, % at 10 µM; in the data active = inhibition above about 34%; inconclusive = no clear call, values can overlap the other calls; inactive = below about 11%;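 note: 0% = DMSO and 100% = no enzyme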
# Target sequence (O75874 whole entry R132H): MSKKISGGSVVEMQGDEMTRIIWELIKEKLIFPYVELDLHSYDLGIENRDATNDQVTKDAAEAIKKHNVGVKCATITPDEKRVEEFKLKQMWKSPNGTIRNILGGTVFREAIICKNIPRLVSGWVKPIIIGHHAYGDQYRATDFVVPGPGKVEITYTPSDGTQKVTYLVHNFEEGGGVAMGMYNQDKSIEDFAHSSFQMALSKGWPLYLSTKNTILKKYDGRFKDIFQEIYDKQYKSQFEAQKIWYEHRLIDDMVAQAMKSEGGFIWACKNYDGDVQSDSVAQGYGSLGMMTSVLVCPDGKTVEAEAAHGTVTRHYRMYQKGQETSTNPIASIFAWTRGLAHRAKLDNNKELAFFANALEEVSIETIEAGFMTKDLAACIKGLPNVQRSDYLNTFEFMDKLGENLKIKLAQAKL
# T cruzi growth-1 = blocks T. cruzi growth in NIH3T3 culture | T. cruzi beta-gal in NIH3T3, GalScreen luminescence, 90 h | inhibition, % at 8.34 µM | hit rate 5.9% among 77,000;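 active = mean inhibition above about 93%, with at least 55% of replicates each passing it, limit read from the data, passing the limit was not always enough; inconclusive = only one of those two conditions holds; inactive = neither condition holds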
# T cruzi growth-2 = blocks T. cruzi growth in NIH3T3 host cells; shares compounds with T cruzi growth-1; T. cruzi beta-gal in NIH3T3, GalScreen luminescence, 90 h; inhibition, % at 8.35 µM; hit rate 72% among 5,600; AID 651739;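 active = mean replicate inhibition above about 95% and at least 55% of replicates individually reaching it, limit read from the data; inconclusive = only one of the two criteria is met; inactive = neither criterion is met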
# T cruzi growth-3 = Trypanosoma cruzi proliferation inhibition; shares compounds with T cruzi growth-1; T. cruzi beta-gal in NIH3T3, GalScreen luminescence, 90 h; inhibition, % at 2.09 µM; hit rate 21% among 5,600;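 active = mean inhibition above about 95%, with at least 55% of replicates also reaching it, limit read from the data; inconclusive = meets just one of the two conditions; inactive = meets neither condition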;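 note: plate controls were neutral control median for no effect and positive control median for full effect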
# 3T3 cytotox = NIH/3T3 (mouse) viability loss | shares compounds with T cruzi growth-1 | NIH/3T3 viability, CellTiter-Glo ATP luminescence, 90 h | cytotoxicity (signal decrease), % at 8.35 µM | hit rate 14% among 5,600 | AID 651742;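 active = mean signal decrease across replicates above about 35% based on untreated-well scatter, with enough replicates individually passing, limit read from the data; inconclusive = no rule stated though some were filed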;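 note: 0% = median of neutral control wells and 100% = median of positive control wells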
# 3T3 cytotox 2 = kills mouse NIH/3T3 fibroblasts. shares compounds with T cruzi growth-1. NIH/3T3 viability, CellTiter-Glo ATP luminescence, 90 h. hit rate 56% among 5,600. inhibition, % at 24.9 µM;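 active = mean loss of cell viability signal at or above a set limit, and enough replicates individually reaching it; inconclusive = meets only the mean limit or only the replicate share; inactive = meets neither condition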;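 note: 0% = median of neutral control wells and 100% = median of positive control wells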
# Active calls of the source: *; ? = inconclusive; . = not tested or not shown; ! = a repeat was not active.
SMILES,GASC1 inh,IDH1 mut inh,T cruzi growth-1,T cruzi growth-2,T cruzi growth-3,3T3 cytotox,3T3 cytotox 2
CCCC#Cc1ccc([C@H]2[C@H]3CN(S(=O)(=O)c4ccccc4F)CCCCN3[C@H]2CO)cc1,0.6,.,?,111.3*,77.3,22.7,104.7*
C[C@@H]1CCCCO[C@H](CN(C)C(=O)C2CCCCC2)[C@@H](C)CN([C@H](C)CO)C(=O)c2cc(N(C)C)ccc2O1,2.0,-0.3,102.7*!,51.7,31.8,7.5,-9.3
O=C(CSc1nnc(-c2ccncc2)o1)c1ccc2ccccc2c1,.,-0.4,.,.,.,.,.
COC(=O)c1sc2ncn(CC(=O)Nc3cccc(Cl)c3C)c(=O)c2c1C,.,-0.1,.,.,.,.,.
C[C@H]1CN([C@@H](C)CO)S(=O)(=O)c2ccc(C#CCN(C)C)cc2O[C@@H]1CN(C)Cc1ccccc1F,-0.6,0.2,110.0*,107.3*,91.3,5.0,104.9*
CC1=NN(c2cc(Cl)cc(Cl)c2)C(=O)CC1,.,-0.5,.,.,.,.,.
COc1ccc(C#Cc2ccc3c(c2)[C@@H]2[C@@H](CCN2C(=O)C2CC2)[C@H](CO)N3)cc1,-1.6,.,.,.,.,.,.
CN(C)C(=O)c1cccc(-c2ccc3c(c2)[C@@H]2[C@@H](CCN2C(=O)c2ccc(F)cc2)[C@H](CO)N3C)c1,1.9,.,18.8,.,.,.,.
C[C@@H]1CN([C@H](C)CO)C(=O)c2cccc(NC(=O)Nc3ccc4c(c3)OCO4)c2O[C@@H]1CN(C)Cc1ccc(Cl)c(Cl)c1,-0.3,.,111.8,.,.,.,.
CC(C)(C)c1ccc(C(=O)Nc2cccc(NC(=O)COc3ccccc3Cl)c2)cc1,.,0.6,.,.,.,.,.
C[C@@H]1CN([C@H](C)CO)C(=O)c2ccccc2-c2ccccc2CO[C@H]1CN(C)S(=O)(=O)c1cccc(C#N)c1,-1.2,.,?,47.5,28.0,5.0,22.4
C[C@@H]1CN([C@H](C)CO)C(=O)c2cc(NS(=O)(=O)c3ccc(F)cc3)ccc2O[C@@H](C)CCCCO[C@H]1CN(C)Cc1ccccc1,0.2,1.2,73.6,.,.,.,.
C[C@H]1CN([C@@H](C)CO)C(=O)c2cc(C#Cc3cccc(F)c3)cnc2O[C@H]1CN(C)C(=O)C1CCCCC1,0.8,-0.3,99.1,.,.,.,.
COc1ccccc1NC(=O)N1CC[C@@H]2[C@H]1c1cc(-c3cccc(F)c3)ccc1N(C)[C@H]2CO,-6.4,.,39.8,.,.,.,.
Cc1cccc(-c2nnc(SCC(=O)Nc3c(F)cc(F)cc3Br)n2C)c1,.,-0.1,.,.,.,.,.
CN(C)CC(=O)N1CCCCN2[C@@H](CO)[C@@H](c3ccc(-c4ccccc4)cc3)[C@@H]2C1,-0.3,.,82.1,.,.,.,.
C[C@H](CO)N1C[C@H](C)[C@@H](CN(C)Cc2ccc(Cl)c(Cl)c2)OCCCC[C@H](C)Oc2ccc(NC(=O)Nc3ccccc3)cc2C1=O,0.4,.,77.7,.,.,.,.
O=C(CC1(O)C(=O)N(Cc2cccc3ccccc23)c2ccccc21)c1ccco1 (configuration not stated),.,-0.4,.,.,.,.,.
CCCN1C[C@H](C)[C@H](OC)CN(C)C(=O)c2cc(NC(=O)Nc3cccc(OC)c3)ccc2OC[C@H]1C,-0.9,-0.1,39.1,.,.,.,.
C[C@@H]1CN([C@@H](C)CO)C(=O)c2cc(NC(=O)Nc3cccc4ccccc34)ccc2O[C@@H]1CN(C)Cc1ccc(C(F)(F)F)cc1,-1.5,0.0,105.9*,105.6*,107.1*,52.8*,46.0*
C[C@H]1CN([C@@H](C)CO)S(=O)(=O)c2ccc(C#CC3CC3)cc2O[C@H]1CN(C)Cc1ccc(F)cc1,2.2,0.8,.,.,.,.,.
C[C@@H]1CCCCO[C@@H](CN(C)C(=O)Nc2ccc3c(c2)OCO3)[C@H](C)CN([C@@H](C)CO)C(=O)c2cc(NC(=O)CCCN(C)C)ccc2O1,3.7,3.2,54.9,.,.,.,.
COc1ccc(C#Cc2ccc([C@@H]3[C@H]4CN(C(=O)Nc5ccccc5)CCCCN4[C@H]3CO)cc2)cc1,-1.0,.,106.5*,92.0,93.8,93.8*,106.5*
C[C@@H]1CN([C@H](C)CO)C(=O)c2c(c3ccccc3n2C)-c2ccccc2CO[C@H]1CN(C)C,1.4,-3.4,106.5*,86.5,-26.0,-6.5,13.5
O=C(Nc1ccc(F)cc1)N1CCCCN2[C@@H](CO)[C@@H](c3ccc(C#Cc4ccccn4)cc3)[C@@H]2C1,-0.9,.,110.2*,103.2*,97.0*,15.7,35.5*
SMILES,GASC1 inh,IDH1 mut inh,T cruzi growth-1,T cruzi growth-2,T cruzi growth-3,3T3 cytotox,3T3 cytotox 2
CCc1cnc(N2[C@H](C#N)[C@@H](c3ccc(C#Cc4ccccc4F)cc3)[C@@H]2CO)s1,-0.8,.,100.4*,100.1*,107.1*,-25.4,84.9*
COc1ccc(-c2ccc([C@H]3[C@H]4CN(C(=O)NC(C)C)CCCCN4[C@H]3CO)cc2)cc1,0.4,.,37.0,.,.,.,.
CC(=O)c1ccc(NC(=O)CSc2nnc(N)n2-c2ccccc2)cc1,.,3.3,.,.,.,.,.
COc1ccc(C)cc1N(CC(=O)Nc1c(C)cc(C)cc1C)S(C)(=O)=O,.,-0.3,.,.,.,.,.
O=S(=O)(c1ccc(-c2cc(C(F)(F)F)on2)s1)N1CCc2c([nH]c3ccc(F)cc23)C1,.,1.1,.,.,.,.,.
C[C@@H]1CN([C@H](C)CO)C(=O)c2cc(C#CC3CCCC3)cnc2O[C@@H]1CN(C)S(=O)(=O)c1cccc(F)c1,-2.8,.,116.8,.,.,.,.
Cc1cc(Br)ccc1NC(=O)Cn1ccc([N+](=O)[O-])n1,.,0.2,.,.,.,.,.
OC[C@H]1[C@H](c2ccc(C#Cc3ccccc3)cc2)[C@H]2CN(CC3CCOCC3)CCCCN21,-1.3,.,102.5*,108.8*,86.6,75.9*,104.9*
CCCC#Cc1ccc2c(c1)O[C@H](CN(C)C(=O)c1ccccc1)[C@H](C)CN([C@@H](C)CO)S2(=O)=O,-0.8,-1.6,96.3*,101.9*,76.9,-2.9,26.1*
C[C@H](CO)N1C[C@H](C)[C@@H](CN(C)Cc2ccc(Cl)c(Cl)c2)Oc2ccc(NS(=O)(=O)c3ccc(Cl)cc3)cc2CC1=O,0.2,3.5,78.4,.,.,.,.
Cc1ccc(S(=O)(=O)N(C)C[C@@H]2Oc3cc(C#Cc4ccncc4)ccc3S(=O)(=O)N([C@@H](C)CO)C[C@@H]2C)cc1,-14.4,-1.7,-9.3,.,.,.,.
CCN(CC(=O)Nc1cc(C(F)(F)F)ccc1Cl)S(=O)(=O)c1ccc(C)cc1,.,-0.6,.,.,.,.,.
N#C[C@H]1[C@@H](c2ccc(C#Cc3cccc(F)c3)cc2)[C@@H](CO)N1C(=O)C1CCCC1,2.0,.,93.3,.,.,.,.
C[C@H]1CN([C@@H](C)CO)S(=O)(=O)c2ccc(/C=C/c3ccccc3)cc2O[C@H]1CN(C)C(=O)c1ccncc1,-6.5,-0.1,105.8*,108.9*,86.2,43.6*,70.3*
CCCC#Cc1ccc2c(c1)O[C@@H](CN(C)C(=O)c1ccccc1)[C@@H](C)CN([C@@H](C)CO)S2(=O)=O,-0.9,0.2,69.6,.,.,.,.
C[C@@H]1CN([C@@H](C)CO)C(=O)c2cccc(NC(=O)Nc3ccc(F)cc3)c2O[C@@H]1CN(C)C(=O)Nc1ccc(C(F)(F)F)cc1,-0.9,4.1,?,111.4*,4.9,24.1,40.3*
C[C@@H]1CN([C@H](C)CO)C(=O)c2cccc(NC(=O)Nc3ccc(C(F)(F)F)cc3)c2O[C@@H]1CN(C)Cc1ccc(Oc2ccccc2)cc1,-0.3,.,119.6*,97.0*,98.2*,29.0,104.0*
C[C@@H]1CN([C@@H](C)CO)C(=O)c2cc(C#CC3CCCC3)cnc2O[C@H]1CN(C)S(=O)(=O)c1cccc(F)c1,1.6,-0.2,114.9*,102.7*,92.5,26.5,86.3*
COc1ccc(S(=O)(=O)N[C@@H]2C=C[C@@H](CC(=O)N3CCC(Cc4ccccc4)CC3)O[C@@H]2CO)cc1,-0.8,.,.,.,.,.,.
